Results of several laboratories.
Target: Ephrin type-B receptor 2 (EPHB2, Homo sapiens, UniProt P29323)
One construct used (P29323 19-1055): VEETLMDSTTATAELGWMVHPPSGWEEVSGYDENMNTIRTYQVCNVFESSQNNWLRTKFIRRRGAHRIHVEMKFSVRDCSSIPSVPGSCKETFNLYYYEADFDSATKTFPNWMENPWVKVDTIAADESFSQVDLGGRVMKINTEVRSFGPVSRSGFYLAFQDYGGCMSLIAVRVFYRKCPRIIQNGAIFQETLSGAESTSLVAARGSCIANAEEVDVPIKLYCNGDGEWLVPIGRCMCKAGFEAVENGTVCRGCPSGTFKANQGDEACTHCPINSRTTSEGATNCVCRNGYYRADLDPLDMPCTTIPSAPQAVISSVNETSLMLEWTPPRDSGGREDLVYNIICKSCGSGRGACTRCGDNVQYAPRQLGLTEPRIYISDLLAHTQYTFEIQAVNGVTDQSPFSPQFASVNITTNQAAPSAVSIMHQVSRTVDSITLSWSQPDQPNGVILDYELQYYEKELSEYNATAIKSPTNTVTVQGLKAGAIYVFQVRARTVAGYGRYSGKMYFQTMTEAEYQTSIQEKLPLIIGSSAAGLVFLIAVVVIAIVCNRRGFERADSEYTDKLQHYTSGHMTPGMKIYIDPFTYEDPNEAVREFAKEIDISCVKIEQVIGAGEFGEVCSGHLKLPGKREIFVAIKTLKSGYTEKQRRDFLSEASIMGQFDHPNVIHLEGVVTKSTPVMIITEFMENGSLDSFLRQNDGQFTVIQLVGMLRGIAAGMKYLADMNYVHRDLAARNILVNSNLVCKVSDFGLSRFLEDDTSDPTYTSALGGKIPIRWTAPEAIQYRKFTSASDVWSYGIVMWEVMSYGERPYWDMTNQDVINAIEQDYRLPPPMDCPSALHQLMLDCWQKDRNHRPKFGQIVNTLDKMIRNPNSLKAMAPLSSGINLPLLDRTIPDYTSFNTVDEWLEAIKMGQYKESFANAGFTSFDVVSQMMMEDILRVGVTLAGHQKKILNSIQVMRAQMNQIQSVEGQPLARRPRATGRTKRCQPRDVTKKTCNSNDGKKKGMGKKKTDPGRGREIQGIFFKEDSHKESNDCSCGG

N#CC1(c2ccccn2)CCN(Cc2cc(C(=O)O)c(=O)n3ccccc23)CC1
remaining binding (cell-free assay; competition with immobilised ligand; 1 µM): 100%

Cn1cc(-c2cccc(N3CCc4c(sc5c4CC(C)(C)C5)C3=O)c2CO)cc(Nc2ccncn2)c1=O
inhibition (enzyme activity; inhibitor; 1 µM): 1%

Cc1nn(C)cc1-c1nc2c(N3CCN(Cc4ccc(Cl)cc4)CC3)c(Cl)cnc2[nH]1
remaining binding (binding; competition with immobilised ligand; 1 µM): 100%

COc1cc(Nc2ncc(F)c(Nc3ccc4c(n3)NC(=O)C(C)(C)O4)n2)cc(OC)c1OC
inhibition (binding; competition with immobilised ligand; 10 µM): 50%

O=c1[nH]c2ccccc2n1C1CCN(Cc2ccc(-c3[nH]c4cc5ncnc5cc4nc3-c3ccccc3)cc2)CC1
remaining signal (cell-free assay; 0.5 µM): 108%

COc1ncccc1-c1cnn2ccc(N3CCN(C(=O)OC(C)C)CC3)nc12
remaining binding (binding; competition with immobilised ligand; 1 µM): 77%

CC(C)(C)c1cc(C=C(C#N)C#N)cc(Br)c1O
remaining activity (enzyme activity; inhibitor; 0.5 µM): 100%

Cn1cc(-c2cc(F)cc(N3CCn4c(cc5c4CCCC5)C3=O)c2CO)cc(Nc2ccc(N3CCN(C4COC4)CC3)cn2)c1=O
inhibition (enzyme activity; inhibitor; 0.1 µM): 14%

Cn1cncc1[C@@](O)(COc1ccc(C#N)cc1-c1ccc(OC(F)(F)F)cc1)c1ccc(C#N)cc1
remaining binding (cell-free assay; competition with immobilised ligand; 1 µM): 100%
